Measured values pooled from the literature.
Protocols differ between the studies behind these lines.
Target: Tyrosine-protein kinase ZAP-70 (ZAP70, Homo sapiens, UniProt P43403)
One construct used (P43403 1-619): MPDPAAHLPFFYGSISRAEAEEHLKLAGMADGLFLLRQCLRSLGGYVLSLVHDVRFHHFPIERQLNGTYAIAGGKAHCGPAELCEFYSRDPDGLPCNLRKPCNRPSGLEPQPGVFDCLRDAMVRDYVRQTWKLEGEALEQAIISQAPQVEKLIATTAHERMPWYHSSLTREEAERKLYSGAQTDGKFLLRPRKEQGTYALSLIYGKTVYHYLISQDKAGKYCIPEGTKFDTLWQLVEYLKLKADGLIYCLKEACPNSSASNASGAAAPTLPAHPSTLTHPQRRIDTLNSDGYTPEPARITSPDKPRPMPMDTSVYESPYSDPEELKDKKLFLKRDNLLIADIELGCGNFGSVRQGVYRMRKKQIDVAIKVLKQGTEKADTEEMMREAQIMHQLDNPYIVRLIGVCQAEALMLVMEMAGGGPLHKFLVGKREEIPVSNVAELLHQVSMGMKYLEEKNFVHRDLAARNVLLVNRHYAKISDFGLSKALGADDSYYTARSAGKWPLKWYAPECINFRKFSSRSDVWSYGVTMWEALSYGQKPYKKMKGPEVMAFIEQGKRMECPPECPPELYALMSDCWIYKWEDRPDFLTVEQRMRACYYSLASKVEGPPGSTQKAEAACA

Structure (SMILES) | observed | method | tested at | remaining binding
Cc1cnc(Nc2ccc(C(=O)N3CCC(N4CCCC4)CC3)cc2)nc1-c1cc2ccccc2s1 | binding | competition with immobilised ligand | 1 µM | 46%
CSc1cccnc1N1CCN(Cc2nc3ccccc3[nH]2)CC1 | cell-free assay | competition with immobilised ligand | 1 µM | 99%
O=C(c1ccc(Nc2nccc(-c3cc4ccccc4s3)n2)cc1)N1CCC(N2CCCC2)CC1 | binding | competition with immobilised ligand | 1 µM | 15%
COc1ccc2c(O[C@@H]3C[C@H]4C(=O)N[C@]5(C(=O)O)CC5/C=C\CCCCC[C@H](NC(=O)OC5CCCC5)C(=O)N4C3)cc(-c3csc(NC(=O)C(C)C)n3)nc2c1C (some centres unmarked) | cell-free assay | competition with immobilised ligand | 1 µM | 100%
O=C(NCCCN1CCOCC1)c1ccc(Nc2nccc(-c3cc4ccccc4s3)n2)cc1 | binding | competition with immobilised ligand | 1 µM | 69%
N[C@@H]1CCN(c2nccc(-c3cnn4ncccc34)n2)C1 | binding | – | 1 µM | 53%
Cc1nc(C2CCN(C(=O)c3ccc(OC(F)(F)F)cc3N)CC2)c2ncc(N3CCN(C)CC3)cc2n1 | cell-free assay | competition with immobilised ligand | 1 µM | 100%
CN(C)c1nccc(-c2cnn3ncccc23)n1 | binding | – | 1 µM | 72%
O=C(N1CCS(=O)(=O)CC1)N1C[C@H](c2ccc(OC(F)(F)F)cc2)C[C@H](c2nc(C3CC3)no2)C1 | cell-free assay | competition with immobilised ligand | 1 µM | 90%
C[C@H]1CCN(c2nccc(-c3cnn4ncccc34)n2)C1 | binding | – | 1 µM | 73%
O=C(O)[C@H]1[C@H](Cn2nnc3ccccc3c2=O)CC[C@@H]1C(=O)c1ccc(OCCC2CCOCC2)cc1 | cell-free assay | competition with immobilised ligand | 1 µM | 100%
COc1cnc(Nc2cccc(S(N)(=O)=O)c2)nc1N1CCN(c2ccccc2)C(=O)C1 | binding | competition with immobilised ligand | 1 µM | 43%
Cc1nc(N2CC[C@@H](O)C2)ncc1-c1cc(C(F)(F)F)cc2[nH]ncc12 | binding | competition with immobilised ligand | 1 µM | 65%
C[C@@H](c1ccc(-n2cnc3c(N)ncnc32)cc1)N1CCc2nn(C)c(Cc3ccccc3)c2C1=O | binding | competition with immobilised ligand | 0.1 µM | 94%
CN(C)c1ncc(F)c(-c2cnn3ncccc23)n1 | binding | – | 1 µM | 79%
CNC(=O)[C@@H]1CC[C@@H](n2c(-c3ccc4cnccc4c3)nc3ccc(C(=O)NCc4cccc(C(N)=O)c4)cc32)C1 | binding | competition with immobilised ligand | 1 µM | 100%
O=C(NCC1CCOCC1)c1n[nH]cc1NC(=O)c1c(F)cccc1F | binding | competition with immobilised ligand | 1 µM | 100%
C[C@@H]1CN(c2ccc3ncc(-c4ccc5[nH]nc(C6CC6)c5c4)n3n2)C[C@H](C)O1 | binding | competition with immobilised ligand | 0.5 µM | 100%
CCOC(=O)c1cc2cc(-c3cc(C(=O)NCc4ccc(C(=O)O)cc4)nn3C)ccc2[nH]1 | cell-free assay | competition with immobilised ligand | 0.1 µM | 98%
CC1CCCN1c1nccc(-c2cnn3ncccc23)n1 (centres unmarked) | binding | – | 1 µM | 100%
N#Cc1ccccc1CSc1nnc2c(n1)[nH]c1ccccc12 | binding | competition with immobilised ligand | 10 µM | 78%
CN(CCCC(F)(F)F)c1nccc(-c2cnn3ncccc23)n1 | binding | – | 1 µM | 100%
O=C(NCCCC1CCCCC1)c1ccc(CNC(=O)c2cnn(-c3ccccc3)c2C(F)(F)F)cc1 | cell-free assay | competition with immobilised ligand | 0.1 µM | 100%
CC(C)(C)c1ccc(-c2nc(CBr)nn2-c2cccc(O)c2)cc1 | cell-free assay | competition with immobilised ligand | 10 µM | 80%
c1cnn2ncc(-c3ccnc(N4CCC45COC5)n3)c2c1 | binding | – | 1 µM | 80%
CCN1CCN(Cc2ccc(C(=O)Nc3ccc(C)c(Oc4ccc5c(c4)CC(=O)N5)c3)cc2C(F)(F)F)CC1 | binding | competition with immobilised ligand | 1 µM | 100%
